# An excerpt weighted towards active compounds, which were near 2.6% of everything screened.
# E-selectin induc = E-selectin induction on HUVECs | P16581 | HUVEC E-selectin immunofluorescence imaging; normalized: neutral wells 0, TNF-alpha wells 100 | activation, % at 7.58 µM | 0.37% of 260,000 active | AID 686992;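 active = mean E-selectin-positive cell signal at least 10% of the positive control, reached in at least 60% of replicates, without over 20% cell loss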
# Target sequence (P16581 whole entry, looked up): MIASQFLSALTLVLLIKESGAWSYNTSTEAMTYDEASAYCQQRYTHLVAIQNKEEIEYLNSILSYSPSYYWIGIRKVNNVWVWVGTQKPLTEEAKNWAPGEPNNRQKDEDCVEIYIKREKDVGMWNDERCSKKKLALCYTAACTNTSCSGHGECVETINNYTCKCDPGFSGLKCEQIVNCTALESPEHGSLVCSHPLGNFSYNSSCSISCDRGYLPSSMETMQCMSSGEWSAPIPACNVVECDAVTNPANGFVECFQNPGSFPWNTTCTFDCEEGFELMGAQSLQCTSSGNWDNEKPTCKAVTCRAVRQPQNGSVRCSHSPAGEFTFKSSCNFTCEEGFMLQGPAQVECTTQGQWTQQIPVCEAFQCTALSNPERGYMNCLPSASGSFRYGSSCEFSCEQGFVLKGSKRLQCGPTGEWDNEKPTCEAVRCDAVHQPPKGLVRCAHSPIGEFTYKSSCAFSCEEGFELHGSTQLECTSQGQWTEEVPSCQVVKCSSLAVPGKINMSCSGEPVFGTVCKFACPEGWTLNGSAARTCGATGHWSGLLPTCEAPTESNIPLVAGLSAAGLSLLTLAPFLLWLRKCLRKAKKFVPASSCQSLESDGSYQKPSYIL
#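 Test system: HUVEC; input: 3,000 HUVEC/well; measured by: immunofluorescence imaging; read-out: % PE-positive cells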
# AF4-AF9 inh = blocks AF4 peptide binding to human AF9; AlphaScreen, biotin-AF4 peptide binding to FLAG-AF9; AID 651704; P42568; inhibition, % at 10 µM; 0.47% of 350,000 active;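 active = every replicate reaching a set inhibition limit, whatever the replicate mean, cut at about 25% in these data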;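 note: 0% = plate neutral control median and 100% = total signal loss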
# INS-1E GSIS act = primary screen for activators of insulin secretion dependent on glucose, INS-1E cells, GLuc reporter luminescence; INS-1E GLuc reporter insulin secretion, 2-3 h; activation, % at 16.6 µM; 0.61% of 370,000 active;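 active = lowest replicate activation of at least 40%, so every replicate reaches that level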;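 note: 0% = median of neutral control wells and 100% = median of IBMX positive control wells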
# RAD54 inh = inhibitors of human RAD54 branch migration. 0.14% of 360,000 active. AID 602329. Q92698. RAD54 Holliday junction branch migration, FAM/BHQ fluorescence. inhibition, % at 10.4 µM;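 active = mean normalized replicate activity at least 40 and at least half of replicates scoring 40 or more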;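 note: 0% = median of neutral control wells and 100% = median of positive control wells; inhibitors cause a drop in the FAM fluorescence signal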
# rRNA inh HTS = inhibits bacterial ribosomal RNA function over humanized ribosomes; AID 720706; 1.6% of 350,000 active; GFP signal change (wild-type ribosome), % (no concentration beside the values); E. coli WT GFP vs humanized-ribosome RFP mutants, fluorescence, 24 h; active compounds read low; DMSO median 0, no signal -100;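 active = significant combined selectivity score with lowered wild-type GFP, culture density cut under 30%, mutant RFP and density less affected; inactive = any of these conditions unmet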
# RAD52 anneal inh = blocks human RAD52 DNA annealing | 0.46% of 360,000 active | recombinant RAD52 DNA annealing, FRET fluorescence | inhibition, % at 18.7 µM | P43351;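 active = every replicate showing at least 50% inhibition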
# Numbers without * were called inactive; i = inactive; ? = inconclusive; nt = no result shown.
SMILES,E-selectin induc,AF4-AF9 inh,INS-1E GSIS act,RAD54 inh,rRNA inh HTS,RAD52 anneal inh
C(=N\Nc1nc(-c2ccccc2)cs1)/c1ccco1,0,nt,0,3,nt,nt
CNc1nc(-c2c[nH]c3ccccc23)cs1,nt,nt,nt,5,nt,nt
CCSc1nc2c(cnn2-c2ccccc2)c(=O)n1N,0,nt,-4,-15,-17*,-17
CC(=O)Nc1ccc(-c2ccnc3c2CC(C(=O)NCc2ccc(N4CCN(C)CC4)cc2)O3)cc1 (centres undefined),1,-5,-2,31,0,35
COc1c(Br)cc([N+](=O)[O-])c(OC)c1C(=O)NC(=O)Nc1c(Cl)cccc1Cl,nt,2,-29,-15,-38*,-4
Cc1ccc(C)c2c1c1ccccc1n2C,0,nt,22,-1,0,9
C[C@H]1CN([C@@H](C)CO)C(=O)c2cccc(NC(=O)Nc3ccc(F)cc3)c2O[C@H]1CN(C)CC1CC1,1,?,-3,nt,2,0
C[C@@H]1CCCCO[C@H](CN(C)C(=O)c2ccccc2)[C@@H](C)CN([C@@H](C)CO)C(=O)c2cc(NC(=O)C3CCCCC3)ccc2O1,0,1,-10,-2,-2,0
COc1cc2c(cc1OC)C(Cc1ccc(O)cc1)N(C)CC2 (centres undefined),nt,-2,40*,-7,2,-13
CC(=O)Oc1cc2oc(=O)cc(C)c2cc1Cl,1,0,-20,9,-26*,0
Cc1ccc(C)c(C(=O)Nc2nc3ccccc3[nH]2)c1,nt,-3,45*,8,2,-13
COc1cccc2c1C(=O)c1c(O)c3c(c(O)c1C2=O)C[C@@](O)(C(C)=O)C[C@@H]3O[C@H]1C[C@H](N)[C@H](O)[C@H](C)O1,nt,31*,nt,-111,25,i
O=C(COc1ccc(Br)cc1)NNC(=O)c1cc(S(=O)(=O)N2CCOCC2)ccc1Cl,nt,-1,-6,6,-19*,8
CC(C)NC(=O)Nc1ccc2c(c1)C(=O)N([C@H](C)CO)C[C@H](C)[C@H](CN(C)Cc1ccc(Cl)c(Cl)c1)OCCCC[C@H](C)O2,nt,9,-26,0,-5,30
Cc1ccc(F)cc1S(=O)(=O)N[C@H]1CCN(Cc2ccc(OC(C)C)cc2)C1,nt,4,nt,nt,nt,16
CCCCn1c(N)c(Sc2ccc(Cl)cc2)c(=O)[nH]c1=O,nt,-2,-8,-5,-21*,-3
COc1ccc(Nc2ccc(OC)cc2)cc1,nt,81*,4,1,-18,25
CC1CCN(CCCNC(=O)c2n[nH]c(=O)c3ccccc23)CC1,nt,nt,nt,4,nt,nt
COc1ccccc1/C=C/C(=O)NC(=S)NCC1CCCO1 (centres undefined),0,7,9,3,-25*,-16
C[C@@H]1CN([C@H](C)CO)C(=O)c2ccccc2-c2ccccc2CO[C@H]1CN(C)C(=O)c1ccc(F)cc1,0,nt,4,nt,0,nt
COc1cccc(/C=C2\CCc3ccccc3C2=O)c1,0,6,14,11,-20,-9
CO[C@H]1CN(C)C(=O)c2ccc(NS(=O)(=O)c3cn(C)cn3)cc2OC[C@H](C)NC[C@@H]1C,0,-2,-3,nt,3,-11
O=C(Nc1ccc(F)cc1)N1CCCCN2[C@@H](CO)[C@@H](c3ccc(C#Cc4ccccc4)cc3)[C@@H]2C1,0,6,44*,15,-55,-1
COc1ccccc1CNC(=O)C[C@@H]1CC[C@@H]2[C@H](COC[C@@H](O)CN2C(=O)Nc2ccccc2)O1,0,-1,-18,9,1,-15
C[C@@H]1CN([C@H](C)CO)C(=O)c2cc(-c3ccccc3F)cnc2O[C@@H]1CN(C)C,0,-10,16,10,10,5
SMILES,E-selectin induc,AF4-AF9 inh,INS-1E GSIS act,RAD54 inh,rRNA inh HTS,RAD52 anneal inh
Nc1nc(NCc2ccco2)nc(N2CCCC2)c1[N+](=O)[O-],18,-2,nt,nt,2,10
COc1ccc(S(=O)(=O)N(C)c2ccc(C(=O)NCC3CCCO3)cc2)cc1OC (centres undefined),1,-2,48*,-7,5,3
O=C(COc1nsnc1N1CCOCC1)N/N=C/c1ccccc1O,nt,5,-27,nt,-22*,-13
C[C@H]1CN([C@@H](C)CO)C(=O)c2cc(C#CC(C)(C)O)cnc2O[C@H]1CN(C)C(=O)C1CCC1,1,-5,1,-3,6,-4
COc1cccc(S(=O)(=O)N2C[C@@H](O)COC[C@H]3O[C@H](CC(=O)Nc4ccccc4)CC[C@@H]32)c1,0,-3,-1,3,-4,3
FC(F)Oc1ccc(-n2cc(-c3ccccc3)[n+]3c2CCCCC3)cc1,0,0,19,nt,-28*,8
COc1ccc(-c2cc(C(=O)Nc3ccc(S(=O)(=O)Nc4onc(C)c4C)cc3)c3ccccc3n2)cc1,nt,12,-14,-8,-18*,-35
Cc1cc(OCCCC(=O)Nc2cccc(-n3cnnn3)c2)ccc1Cl,nt,-3,-9,5,-34*,-10
Cc1cc(-c2nc3ncccc3o2)ccc1NC(=O)CC(C)C,1,0,nt,-12,1,-6
CC(C)NC(=O)N(C)C[C@@H]1Oc2ccc(NS(=O)(=O)c3cccs3)cc2CC(=O)N([C@@H](C)CO)C[C@H]1C,29*,-3,6,0,3,-10
CC1=C(C(=O)OCc2ccccc2)C(c2ccc(-c3ccccc3)cc2)NC(=O)N1CCCCCC(=O)O (centres undefined),0,1,-19,-5,-34*,-11
COc1ccc(CCNC(=O)Nc2nc(C(N)COCc3ccccc3)cs2)cc1OC (centres undefined),-1,16,-22,8,-14*,-20
COc1cccc(CNC(=O)c2cc3c(c(-c4cccc(-c5cccc(C#N)c5)c4)n2)[C@H](CCO)N(S(=O)C(C)(C)C)C3)c1 (some centres undefined),49*,-2,1,-18,-22,-136
O=C(NC(=S)NCc1ccco1)c1ccccc1,0,-2,14,nt,6,-14
Nc1nc(SCc2nc3scc(-c4ccccc4)c3c(=O)[nH]2)n[nH]1,nt,0,55*,-6,-25,-57
COc1ccc(S(=O)(=O)Nc2ccc3c(c2)CC(=O)N([C@@H](C)CO)C[C@@H](C)[C@@H](CN(C)Cc2ccc(Cl)c(Cl)c2)O3)cc1,0,-2,-8,-4,-2,-5
Nc1nonc1-n1nnc(C(=O)N/N=C/c2ccc(OCc3ccccc3)cc2)c1COc1ccc(F)cc1,-1,10,-9,1,8,-6
CCOc1ccc(CCNC(=O)c2ccc(CS(=O)Cc3cccc(Cl)c3)o2)cc1 (centres undefined),nt,-2,-49,-17,-42,-7
C[C@@H]1CN([C@@H](C)CO)C(=O)c2cc(NC(=O)NC3CCCCC3)ccc2O[C@@H](C)CCCCO[C@H]1CN(C)Cc1ccc(C(=O)O)cc1,0,0,2,4,0,7
CN(C)c1ccc(NC(=O)Nc2nc(C(N)C3CCCCC3)cs2)cc1 (centres undefined),nt,57*,nt,6,nt,0
Cc1ccc(NC(=O)NCCN2CCCCC2)cc1,nt,-2,3,3,6,-1
CCCCCCCCCCCCCCCCn1cc[n+](C)c1,nt,11,186*,nt,-62,83*
Nc1ccc(C(=O)OCC(=O)N2CCc3ccccc3C2)cc1[N+](=O)[O-],nt,-3,11,6,-23*,0
COC(=O)c1scc(C)c1NC(=O)CC1NCCNC1=O (centres undefined),nt,-15,60*,0,7,-5
